Data reported in article PMC6314479 (Nature chemical biology, 2017).

Assays:
[1] = tested on: Ba/F3-FLT3-ITD-luc+ cells; assay: Non-invasive in vivo bioluminescence model of leukemia
Beclin-1 = Beclin-1 and FLT3 protein levels; format: cell-based
wt FLT3 = assay: FLT3 protein levels in Ba/F3-wtFLT3 cells; format: cell-based, murine
[2] = tested on: FLT3-ITD positive primary AML patient cells and primagraft cells; assay: Ex vivo treatment of AML patient samples and primagrafts; format: cell-based, human; conditions: 21 hours, 20 μM
FLT3-ITD = assay: FLT3 degradation in FLT3-ITD positive AML lines; format: cell-based, human; conditions: MOLM13-luc+ and MOLM14, 20 μM
USP10 [3] = target: USP10 (Homo sapiens, UniProt Q14694); assay: MALDI-TOF DUB assay with diubiquitin as substrate, dose response; format: biochemical; conditions: read-out: USP10 IC50
Method in brief: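 Human USP10 was freshly diluted in 40mM Tris–HCl pH 7.6, 5mM DTT, 0.005% BSA and pre-incubated with test compound for 30 min at room temperature. Di-ubiquitin topoisomers (K63, K48, K11, M1) at 1.5 μM were added, incubated 30 min at room temperature, then stopped with TFA at 2% (v/v) final. Cleavage was read by MALDI-TOF.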

[4] = tested on: FLT3-ITD+, D835Y+ AML primagraft; assay: AML primagraft study in NSG mice; format: in vivo
Method in brief: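 Primagraft mice got the test compound at 15 mg/kg IP once daily (n=3) or vehicle (n=3). Dosing began once disease was detectable by flow cytometry and ran for 21 days. Body weight was followed to judge tolerability.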

USP10 [5] = assay: Competitive activity-based protein profiling with HA-Ub-VS in cells; format: cell-based; conditions: lysates from live treated cells (Ba/F3-FLT3-ITD, MOLM14)
[6] = tested on: Ba/F3-FLT3-ITD and Ba/F3-FLT3-D835Y cells; assay: Proliferation of mutant FLT3-positive Ba/F3 cells; format: cell-based, murine
[7] = 50 mg/kg twice daily IP, 4 days, pilot study

USP10 (Homo sapiens, UniProt Q14694), sequence (Q14694 whole entry): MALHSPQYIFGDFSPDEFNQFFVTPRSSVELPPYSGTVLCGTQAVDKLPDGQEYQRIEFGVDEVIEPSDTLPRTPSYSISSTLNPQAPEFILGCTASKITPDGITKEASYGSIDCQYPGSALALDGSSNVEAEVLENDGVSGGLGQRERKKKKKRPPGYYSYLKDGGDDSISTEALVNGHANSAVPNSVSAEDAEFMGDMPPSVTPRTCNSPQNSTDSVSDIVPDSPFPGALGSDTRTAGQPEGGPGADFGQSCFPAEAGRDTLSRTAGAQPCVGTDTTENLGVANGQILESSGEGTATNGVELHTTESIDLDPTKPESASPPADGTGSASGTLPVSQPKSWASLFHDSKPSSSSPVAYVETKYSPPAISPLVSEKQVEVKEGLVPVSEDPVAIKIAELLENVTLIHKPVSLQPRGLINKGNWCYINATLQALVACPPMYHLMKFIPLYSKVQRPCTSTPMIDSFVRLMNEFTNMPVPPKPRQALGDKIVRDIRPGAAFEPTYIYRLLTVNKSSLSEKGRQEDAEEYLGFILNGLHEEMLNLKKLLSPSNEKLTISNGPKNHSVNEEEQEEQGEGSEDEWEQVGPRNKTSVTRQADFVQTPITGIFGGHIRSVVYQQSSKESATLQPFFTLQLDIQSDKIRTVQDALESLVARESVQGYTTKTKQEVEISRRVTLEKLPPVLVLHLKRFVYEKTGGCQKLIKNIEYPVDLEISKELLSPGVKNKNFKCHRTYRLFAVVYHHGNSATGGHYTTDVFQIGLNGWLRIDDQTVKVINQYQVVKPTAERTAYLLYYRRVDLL

Compound	leukemia burden compared to vehicle (in vivo bioluminescence) ([1]; 50 mg/kg IP twice daily or oral gavage once daily, 4–6 days of treatment)	lower percentage of FLT3 expression in bone marrow vs vehicle (flow cytometry) [1, 7]	reduction in luciferase-positive signal in bone marrow vs vehicle [1, 7]	difference in weight vs vehicle-treated mice ([1]; treated for up to 11 days)	protein levels of Beclin-1 (Beclin-1; 10 μM, MOLM14 cells)	FLT3 protein levels (wt FLT3)	FLT3 levels via immunoblotting [2]	FLT3 degradation (FLT3-ITD)	IC50 (USP10 [3]) [µM]	FLT3 signal in mouse bone marrow lysates (immunoblot) ([4]; 15 mg/kg IP 1X daily, 21 days)	tolerability ([4]; 15mg/kg, 21 day treatment)	average weight loss ([4]; 15mg/kg, 21 days, same for vehicle-treated) [g]	inhibitor concentration blocking USP10 labeling by HA-Ub-VS (USP10 [5])	EC50 for inhibition of proliferation [6]	protein levels of Beclin-1 and FLT3 (Beclin-1; 20 μM, Ba/F3-FLT3-ITD and MOLM14 cells)
CC(=O)c1cc([N+](=O)[O-])c(Sc2ccc(F)cc2F)s1 [P22077]	statistically significant decrease	approximately 2 fold	approximately 2 fold	no significant difference	strongly decreased	unchanged	strong reduction in FLT3	strongly induced FLT3 degradation	6	undetectable	generally well tolerated	2 to 3			
HBX19818						unchanged	strong reduction in FLT3	strongly induced FLT3 degradation	14				low micromolar range	single digit micromolar range	strongly decreased
